Active and inactive are the calls of the source. The calls are words filed in the database; no cut-off is given here.
Columns and labels:
IGROV-1 = assay: Antiproliferative activity against human IGROV1 cells assessed as reduction in cell viability after 48 hrs by CellTiter-Blue assay; type: functional; conditions: IGROV-1, 48 h, read-out: LC50 (the source's name)
In short: (§1)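 Cells grown in RPMI1640 with 10% FBS at 37 °C, 5% CO₂. 5,000–10,000 cells/well were pre-incubated overnight, and a time-zero CellTiter-Blue read was taken. Six 10-fold dilutions (top final 10 μM) were applied for 48 h, followed by 0.125 mg/mL CellTiter-Blue for 2–4 h. Resorufin fluorescence was read at ex 560/em 590 nm. […] Triplicates.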

MDA-MB-435 = assay: Antiproliferative activity against human MDA-MB-435 cells assessed as reduction in cell viability after 48 hrs by CellTiter-Blue assay; type: functional; conditions: MDA-MB-435, 48 h, read-out: LC50 (the source's name); in short: as §1
MV4-11 [1] = assay: Induction of apoptosis in human MV4-11 cells harboring wild type p53/FLT3-ITD mutant assessed as cleavage of pro-caspase 3 at 50 to 200 nM after 24 hrs by Western blot analysis; type: functional, cell-based
In short: (§2)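 Cells (1,500,000 per well) grown 12 h, then drug-treated as specified. Lysed in RIPA buffer, sonicated, centrifuged, protein normalized by BCA. Run on 4–12% Bis-Tris gels in MES, transferred, probed overnight at 4 °C with primary antibodies at 1/1000. Actin served as reference for LC3-II quantitation.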

HL-60(TB) = assay: Antiproliferative activity against human HL-60(TB) cells assessed as reduction in cell viability after 48 hrs by CellTiter-Blue assay; type: functional; conditions: HL-60, 48 h, read-out: LC50 (the source's name); in short: as §1
Histone deacetylase 8 = Histone deacetylase 8 (Homo sapiens, UniProt Q9BY41); assay: Inhibition of recombinant full length human C-terminal His-tagged HDAC8 expressed in baculovirus infected Sf9 cells using Boc-Lys (trifluoroacetyl)-AMC as substrate preincubated for 1 hr followed by substrate addition and measured after 2 hrs by fluorescence based micro plate reader analysis
Sequence of Histone deacetylase 8 (Q9BY41 whole entry): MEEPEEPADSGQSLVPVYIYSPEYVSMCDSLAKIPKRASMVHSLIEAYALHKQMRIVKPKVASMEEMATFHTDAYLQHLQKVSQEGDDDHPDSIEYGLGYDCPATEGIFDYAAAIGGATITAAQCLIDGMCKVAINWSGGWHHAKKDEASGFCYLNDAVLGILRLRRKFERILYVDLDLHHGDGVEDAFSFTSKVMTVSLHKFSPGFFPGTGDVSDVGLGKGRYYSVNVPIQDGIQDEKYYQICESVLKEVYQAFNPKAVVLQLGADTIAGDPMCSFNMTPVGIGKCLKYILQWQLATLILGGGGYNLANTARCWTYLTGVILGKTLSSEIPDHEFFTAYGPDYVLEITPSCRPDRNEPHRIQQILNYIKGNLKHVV
In short: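 Recombinant HDAC8 preincubated with test agent at 30 °C for 1 h. Boc-Lys(trifluoroacetyl)-AMC added (final 50 μM), 2 h at 30 °C. Stopped with trypsin/TSA developer for 30 min; fluorescence read at 360/460 nm. Inhibition relative to control wells; IC50 by variable-slope fit.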

MV4-11 [2] = assay: Induction of apoptosis in human MV4-11 cells assessed as cell death at 200 nM after 24 hrs in presence of 50 uM z-VAD by CellTiter-blue dye based spectrophotometric analysis; type: functional
In short: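 MV4-11 cells grown 12 h, then given 200 nM test agent alone or with z-VAD, chloroquine (5 μM) or wortmannin (100 nM) for 24 h. Viability by CellTiter-Blue (0.125 mg/mL, 2–4 h), resorufin fluorescence 560/590 nm, compared with t = 0 wells; n = 3.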

SR = assay: Antiproliferative activity against human SR cells assessed as reduction in cell viability after 48 hrs by CellTiter-Blue assay; type: functional; conditions: read-out: LC50 (the source's name)
In short: (§3)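 NCI-60 panel lines grown in RPMI1640 with 10% FBS at 37 °C, 5% CO₂. Seeded at 5,000–10,000 cells/well and pre-incubated overnight. Exposed for 48 h to six 10-fold dilutions (top final 10 μM), with a time-zero plate read at dosing. CellTiter-Blue (0.125 mg/mL) for 2–4 h, fluorescence 560/590 nm, triplicate curves.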

SF-268 = assay: Antiproliferative activity against human SF268 cells assessed as reduction in cell viability after 48 hrs by CellTiter-Blue assay; type: functional; conditions: SF-268, 48 h, read-out: LC50 (the source's name); in short: as §1
NCI/ADR-RES = assay: Antiproliferative activity against human NCI/ADR-RES cells assessed as reduction in cell viability after 48 hrs by CellTiter-Blue assay; type: functional; conditions: read-out: LC50 (the source's name); in short: as §1
SF-295 = assay: Antiproliferative activity against human SF295 cells assessed as reduction in cell viability after 48 hrs by CellTiter-Blue assay; type: functional; conditions: SF-295, 48 h, read-out: LC50 (the source's name); in short: as §1
SN12C = assay: Antiproliferative activity against human SN12C cells assessed as reduction in cell viability after 48 hrs by CellTiter-Blue assay; type: functional; conditions: read-out: LC50 (the source's name); in short: as §1
HCT-116 = assay: Antiproliferative activity against human HCT116 cells assessed as reduction in cell viability after 48 hrs by CellTiter-Blue assay; type: functional; conditions: HCT-116, 48 h, read-out: LC50 (the source's name); in short: as §1
MV4-11 [3] = assay: Inhibition of p53 degradation in human MV4-11 cells harboring wild type p53/FLT3-ITD mutant at 100 nM after 12 hrs in presence of MDM2 inhibitor RG7388 by Western blot analysis relative to control; type: functional; conditions: MV4-11, 12 h; in short: as §2
MV4-11 [4] = assay: Induction of apoptosis in human MV4-11 cells harboring wild type p53/FLT3-ITD mutant assessed as XIAP degradation at 50 to 200 nM after 24 hrs by Western blot analysis; type: functional, cell-based; in short: as §2
HL-60 = assay: Upregulation of P21WAF1/Cip1 protein expression in p53 null human HL60 cells harboring wild type FLT3 at 50 to 200 nM after 24 hrs by Western blot analysis; type: functional, cell-based
In short: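 RS4;11 cells were cultured in RPMI-1640 with 10% FBS and HL-60 cells in IMDM with 20% FBS. Cells were plated at 1,500,000 per well, grown 12 h, then drug-treated. Lysis was in RIPA buffer with sonication and centrifugation, and loading was normalized by BCA. Lysates were run on 4–12% Bis-Tris gels in MES buffer and transferred, and membranes were probed overnight at 4 °C with 1/1000 primary antibodies.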

[5] = Cmax in CD1 mouse at 20 mg/kg, po via gavage after 24 hrs by LC-MS/MS analysis; type: ADME, organism-based; parameters: dose 20 mg/kg, route oral; conditions: in vivo
In short: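 Male CD-1 mice, fasted overnight, 3 per route; compound in PBS with 5% DMSO, iv bolus 5 mg/kg or oral gavage 20 mg/kg. Blood sampled at 5, 15, 30 min and 1–24 h. Plasma protein-precipitated with acetonitrile plus internal standard, quantified by LC-MS/MS (MRM). AUC by linear trapezoidal method; parameters by non-compartmental analysis.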

MV4-11 [6] = assay: Down regulation of STAT5 in human MV4-11 cells harboring wild type p53/FLT3-ITD mutant at 50 to 200 nM after 24 hrs by Western blot analysis; type: functional, cell-based; in short: as §2
MV4-11 [7] = assay: Induction of pro caspase 3 cleavage in human MV4-11 cells at 200 nM after 24 hrs in presence of 5 nM bortezomib by Western blot analysis; type: functional, cell-based; in short: as §2
UO-31 = assay: Antiproliferative activity against human UO31 cells assessed as reduction in cell viability after 48 hrs by CellTiter-Blue assay; type: functional; conditions: UO-31, 48 h, read-out: LC50 (the source's name); in short: as §3
MV4-11 [8] = assay: Antiproliferative activity agaisnt human MV4-11 cells expressing wild type p53/FLT3-ITD mutant assessed as cell death at 10 uM after 48 hrs by CellTiter-blue assay; type: functional, cell-based
MV4-11 [9] = assay: Induction of apoptosis in human MV4-11 cells assessed as cleavage of pro caspase 3 at 200 nM after 24 hrs in presence of 50 uM z-VAD by Western blot analysis; type: functional, cell-based; in short: as §2
MV4-11 [10] = assay: Down regulation of MDM2 expression in human MV4-11 cells harboring wild type p53/FLT3-ITD mutant at 50 to 200 nM after 24 hrs by Western blot analysis; type: functional, cell-based; in short: as §2

## CCCNNC(=O)/C=C/c1ccc(CNCCc2c(C)[nH]c3ccccc23)cc1.O=C(O)C(F)(F)F
IGROV-1
  CC50: > 10 µM
MDA-MB-435
  CC50: > 10 µM
MV4-11 [1]
  Activity: Active
HL-60(TB)
  CC50: > 10 µM
Histone deacetylase 8
  IC50: 1.76 µM
MV4-11 [2]
  Activity: inactive
SR
  CC50: > 10 µM
SF-268
  CC50: > 10 µM
NCI/ADR-RES
  CC50: > 10 µM
SF-295
  CC50: > 10 µM
SN12C
  CC50: > 10 µM
HCT-116
  CC50: 0.879 µM
MV4-11 [3]
  inhibition at 0.1 µM: 100%
MV4-11 [4]
  Activity: Active
HL-60
  Activity: Active
[5]
  Cmax: 45.1 ng/mL
MV4-11 [6]
  Activity: Active
MV4-11 [7]
  Activity: Active
UO-31
  CC50: > 10 µM
MV4-11 [8]
  Activity: Active
MV4-11 [9]
  Activity: inactive
MV4-11 [10]
  Activity: Active

Source: ChEMBL document CHEMBL4342521 (J Med Chem, 2020)
